Experimental data of several laboratories.
Lines come from different studies, so protocols differ.
HCK: Tyrosine-protein kinase HCK (HCK, Homo sapiens, UniProt P08631)

| SMILES | target | observed | mode | method | tested at | measurement | result |
| --- | --- | --- | --- | --- | --- | --- | --- |
| CN(C)C1CCN(CC#Cc2nn(C3CCCC3)c3nc(NCc4ccccc4)ncc23)C1 (stereo not shown) | HCK | enzyme activity | inhibitor | FRET | 10 µM | inhibition | 19% |
| CCN(CC)CCNC(=O)c1c(C)[nH]c(/C=C2\C(=O)Nc3ccc(F)cc32)c1C | HCK | enzyme activity | inhibitor | – | 0.3 µM | inhibition | 22% |
| CNCc1ccccc1-c1csc([C@H](C)Nc2nc(C)nc3cc(OC)c(OC)cc23)c1 | HCK | cell-free assay | – | competition with immobilised ligand | 1 µM | remaining binding | 98% |
| COc1cc2ncnc(Nc3ccc(Oc4ccccc4)cc3C)c2cc1OC | HCK | enzyme activity | inhibitor | – | 1 µM | inhibition | 91% |
| C[C@H](c1ccnc(Nc2nc3ccc(-c4cc(N(C)C)ncn4)cc3[nH]2)c1)N1CCN(C(=O)CC(F)(F)F)CC1 | HCK | cell-free assay | – | competition with immobilised ligand | 0.1 µM | remaining binding | 91% |
| Cc1ccc(NC(=O)c2ccc(C)c(C(F)(F)F)c2)cc1C#Cc1nn(C2CCC(O)CC2)c2ncnc(N)c12 (stereo not shown) | HCK | enzyme activity | inhibitor | – | 10 µM | remaining activity | -1% |
| CS(=O)(=O)CCNCc1ccc(-c2ccc3ncnc(Nc4ccc(OCc5cccc(F)c5)c(Cl)c4)c3c2)o1 | HCK | cell-free assay | – | – | 0.5 µM | remaining signal | 86.5% |
| Cc1ccc(Nc2nccc(N(C)c3ccc4c(C)n(C)nc4c3)n2)cc1S(N)(=O)=O | HCK | enzyme activity | inhibitor | – | 10 µM | inhibition | 90% |
| Cc1ccc(NC(=O)c2ccc(CN3CCN(C)CC3)cc2)cc1Nc1nccc(-c2cncc(-c3oncc3C)c2)n1 | HCK | enzyme activity | inhibitor | – | 0.5 µM | remaining activity | ≤ 50% |
| O=C(Nc1cccnn1)N1CC(C/C=C/c2cncc(Oc3ccc(C(F)(F)F)cn3)n2)C1 | HCK | cell-free assay | – | competition with immobilised ligand | 1 µM | remaining binding | 100% |
| O=C1Nc2ccc(Cl)cc2C1=Cc1cc(Cl)c(O)c(Cl)c1 | HCK | cell-free assay | – | – | 0.5 µM | remaining signal | 83.2% |
| O=C(Nc1ccc(Oc2ccc(F)cc2)cc1)N1CCc2ncccc2[C@H]1c1ccc(F)cc1 | HCK | cell-free assay | – | competition with immobilised ligand | 1 µM | remaining binding | 100% |
| Cc1ccc(C(=O)NCc2ccsc2)cc1C#Cc1cn(C(C)C)c2ncnc(N)c12 | HCK | enzyme activity | inhibitor | – | 1 µM | activity vs control | 4% |
| CNc1cccc2cc(C(=O)Nc3ccc(C(=O)O)cc3)c(=O)[nH]c12 | HCK | enzyme activity | inhibitor | – | 10 µM | inhibition | -12% |
| CNC(=O)c1cc2c(Oc3ccc(NC(=O)C4(C(=O)Nc5ccc(F)cc5)CC4)cc3)ccnc2cc1OC | Tyrosine-protein kinase HCK, phosphorylated (HCK, Homo sapiens, UniProt P08631) | enzyme activity | inhibitor | radiometric | 1 µM | inhibition | 88% |
| CCCOc1ccc([C@@H]2[C@@H](C(=O)O)[C@H](c3ccc4c(c3)OCO4)CN2CC(=O)Nc2c(CC)cccc2CC)cc1 | HCK | cell-free assay | – | competition with immobilised ligand | 1 µM | remaining binding | 92% |
| COc1cc2ncnc(Nc3ccc(F)c(Cl)c3)c2cc1OCCCN1CCOCC1 | HCK | cell-free assay | – | – | 0.5 µM | remaining signal | 73.3% |
| O=C(Nc1cnn(-c2csc(C(=O)NC3COC3)c2)c1)Nc1c(F)cccc1Cl | HCK | enzyme activity | inhibitor | – | 5 µM | remaining activity | 91.3% |
| COc1cc2c(N3CCN(C(=O)Nc4ccc(OC(C)C)cc4)CC3)ncnc2cc1OCCCN1CCCCC1 | HCK | cell-free assay | – | – | 0.5 µM | remaining signal | 93.2% |
| COc1ccc2c(c1)O[C@H](c1ccc(OC)c(OC)c1)C[C@@H]2NC(=O)C1(c2ccc3c(c2)OC(F)(F)O3)CC1 | HCK | cell-free assay | – | competition with immobilised ligand | 1 µM | remaining binding | 100% |
| CCCS(=O)(=O)Nc1ccc(F)c(C(=O)c2c[nH]c3ncc(-c4ccc(Cl)cc4)cc23)c1F | HCK | enzyme activity | inhibitor | – | 1 µM | inhibition | < 10% |
| Cc1c(NC(=O)c2cc(C(N)=O)nc3cc(F)ccc23)c(C(F)(F)F)nn1Cc1ccc(C#N)cc1 | HCK | cell-free assay | – | competition with immobilised ligand | 1 µM | remaining binding | 69% |
| Cc1ccc(C(=O)Nc2ccc(CN3CCN(C)CC3)c(C(F)(F)F)c2)cc1C#Cc1cnc2cccnn12 | HCK | enzyme activity | – | – | 23.5 nM | remaining activity | 1.6% |
| Cc1c(NC(=O)c2cc(C(N)=O)nc3cc(F)ccc23)c(C(F)(F)F)nn1Cc1ccc(C(C)(C)C)cc1 | HCK | cell-free assay | – | competition with immobilised ligand | 1 µM | remaining binding | 92% |
| O=C(Nc1cnn(-c2csc(C(=O)NC3COC3)c2)c1)Nc1ccccc1Cl | HCK | enzyme activity | inhibitor | – | 5 µM | remaining activity | 94% |
